Data as given in ChEMBL document CHEMBL3352208, “Semisynthetic analogues of toxiferine I and their pharmacological properties at α7 nAChRs, muscle-type nAChRs, and the allosteric binding site of muscarinic M2 receptors” (J Nat Prod, 2014).

What was measured:
[1] = molecular target: T1, Muscarinic acetylcholine receptor M2 (Sus scrofa, UniProt P06199); test: Displacement of [3H]NMS from pig muscarinic M2 receptor after 120 mins by liquid scintillation counting
T1 sequence (P06199 whole entry): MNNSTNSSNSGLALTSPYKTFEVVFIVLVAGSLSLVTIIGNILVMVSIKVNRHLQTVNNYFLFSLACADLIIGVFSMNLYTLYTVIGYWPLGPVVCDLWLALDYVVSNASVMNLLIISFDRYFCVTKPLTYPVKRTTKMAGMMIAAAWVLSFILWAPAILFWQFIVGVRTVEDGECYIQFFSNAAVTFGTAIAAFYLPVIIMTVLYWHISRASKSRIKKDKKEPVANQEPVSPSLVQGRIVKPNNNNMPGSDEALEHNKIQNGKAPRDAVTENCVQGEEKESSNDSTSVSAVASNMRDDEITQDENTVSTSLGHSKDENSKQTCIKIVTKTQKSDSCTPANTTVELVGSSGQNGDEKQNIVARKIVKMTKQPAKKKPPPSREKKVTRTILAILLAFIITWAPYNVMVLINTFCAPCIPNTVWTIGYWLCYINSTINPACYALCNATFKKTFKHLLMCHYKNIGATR

[2] = Displacement of [3H]epibatidine from Torpedo californica muscle-type nAChR after 90 mins by liquid scintillation counting; type: tissue-based, Tetronarce californica
How it was run: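 Torpedo californica electric organ membranes, homogenised and washed in HSS, 60−70 μg per sample. Incubated with (±)-[3H]epibatidine for 90 min at 22 °C; (−)-nicotine defined nonspecific binding. Filtered through PEI-soaked GF/B filters and counted by scintillation. […] Mean ± SEM of 3–5 experiments.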

[3] = molecular target: T2, Neuronal acetylcholine receptor subunit alpha-7 (Homo sapiens, UniProt P36544); test: Antagonist activity at human alpha7 nAChR expressed in GH3 cells by Ca2+/Fluo-4 assay; type: cell-based
[4] = molecular target: T2, Neuronal acetylcholine receptor subunit alpha-7; test: Ratio of toxiferine-I IC50 to compound IC50 for human alpha7 nAChR expressed in GH3 cells by Ca2+/Fluo-4 assay; type: cell-based

T2 sequence (P36544 whole entry): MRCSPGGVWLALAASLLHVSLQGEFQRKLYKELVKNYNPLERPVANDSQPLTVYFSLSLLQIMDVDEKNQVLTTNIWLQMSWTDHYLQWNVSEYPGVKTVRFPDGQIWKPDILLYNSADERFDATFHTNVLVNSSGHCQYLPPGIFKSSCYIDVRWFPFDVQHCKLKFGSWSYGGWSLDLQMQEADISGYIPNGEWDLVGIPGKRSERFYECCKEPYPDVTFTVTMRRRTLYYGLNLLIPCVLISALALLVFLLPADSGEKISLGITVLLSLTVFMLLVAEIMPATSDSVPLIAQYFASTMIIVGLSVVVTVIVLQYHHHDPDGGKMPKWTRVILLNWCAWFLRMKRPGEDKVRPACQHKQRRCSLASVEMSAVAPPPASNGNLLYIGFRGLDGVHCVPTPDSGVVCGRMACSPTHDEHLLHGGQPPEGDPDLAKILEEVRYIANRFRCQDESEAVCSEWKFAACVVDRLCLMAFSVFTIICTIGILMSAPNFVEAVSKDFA

Row | Compound | EC50 [1] [nM] | Ki [2] [nM] | IC50 ([3]; read-out: IC50) [nM] | IC50 ([3]; read-out: pIC50 (converted)) [nM] | Ratio IC50 [4]
1 | CC[C@@H]1C[N+]2(Cc3ccc([N+](=O)[O-])cc3)CC[C@@]34c5ccccc5N5/C=C6/[C@H]7C[C@H]8[C@@]9(CC[N+]8(Cc8ccc([N+](=O)[O-])cc8)C[C@H]7CCO)c7ccccc7N(/C=C(/[C@H]1C[C@@H]32)[C@H]54)[C@@H]69 (some centres not stated) | 32 | 290 | 4200 | 4170 | –
2 | CC[C@@H]1CN2CC[C@@]34c5ccccc5N5/C=C6/[C@H]7C[C@@H]8N(CC[C@@]89c8ccccc8N(/C=C(/[C@H]1C[C@H]23)[C@H]54)[C@@H]69)C[C@H]7CCO | 410 | 390 | 2200 | 2340 | –
3 | C=CC[N+]12CC[C@@]34c5ccccc5N5[C@@H]6OC=C7C[N+]8(CC=C)CC[C@]9%10c%11ccccc%11N([C@@H]%11OCC=C(C1)[C@H](C[C@@H]32)[C@@H]%11[C@H]54)[C@H]9[C@H]6[C@H]7C[C@@H]%108 (some centres not stated) | 11 | 1500 | – | – | –
4 | CC[C@@H]1CN2CC[C@@]34c5ccccc5N5/C=C6/[C@H]7C[C@@H]8N(CC[C@@]89c8ccccc8N(/C=C(/[C@H]1C[C@H]23)[C@H]54)[C@@H]69)C[C@H]7CC | 500 | 669 | 3300 | 3310 | –
5 | CC[C@@H]1C[N+]2(Cc3ccc([N+](=O)[O-])cc3)CC[C@@]34c5ccccc5N5/C=C6/[C@H]7C[C@H]8[C@@]9(CC[N+]8(Cc8ccc([N+](=O)[O-])cc8)C[C@H]7CC)c7ccccc7N(/C=C(/[C@H]1C[C@@H]32)[C@H]54)[C@@H]69 (some centres not stated) | 49 | 81.9 | 21000 | 21400 | –
6 | C1=C2CN3CC[C@]45c6ccccc6N6[C@@H]7OCC=C8CN9CC[C@]%10%11c%12ccccc%12N([C@H](OC1)[C@@H]([C@H]64)[C@H]2C[C@H]35)[C@H]%10[C@H]7[C@H]8C[C@H]9%11 [CARACURINE V] | 436 | > 100000 | – | – | –
7 | C[N+]12CC[C@@]34c5ccccc5N5[C@@H]6OC=C7C[N+]8(C)CC[C@]9%10c%11ccccc%11N([C@@H]%11OCC=C(C1)[C@H](C[C@@H]32)[C@@H]%11[C@H]54)[C@H]9[C@H]6[C@H]7C[C@@H]%108 (some centres not stated) | 8 | 5200 | – | – | –
8 | C[N+]12CC[C@@]34c5ccccc5N5/C=C6/[C@H]7C[C@H]8[C@@]9(CC[N+]8(C)C/C7=C/CO)c7ccccc7N(/C=C(/[C@@H](C[C@@H]31)/C(=C\CO)C2)[C@H]54)[C@@H]69 (some centres not stated) | 96 | 14 | – | – | –
9 | C=CC[N@@+]12CC[C@@]34c5ccccc5N5/C=C6/[C@H]7C[C@H]8[C@@]9(CC[N@@+]8(CC=C)C/C7=C/CO)c7ccccc7N(/C=C(/[C@@H](C[C@@H]31)/C(=C\CO)C2)[C@H]54)[C@@H]69 [ALCURONIUM] | 2 | 234 | – | – | –
10 | C=CC[N+]12CC[C@@]34c5ccccc5N5/C=C6/[C@H]7C[C@H]8[C@@]9(CC[N+]8(CC=C)C[C@H]7CC)c7ccccc7N(/C=C(/[C@@H](C[C@@H]31)[C@H](CC)C2)[C@H]54)[C@@H]69 (some centres not stated) | 36 | 75.1 | – | – | –
11 | C=CC[N+]12CC[C@@]34c5ccccc5N5/C=C6/[C@H]7C[C@H]8[C@@]9(CC[N+]8(CC=C)C[C@H]7CCO)c7ccccc7N(/C=C(/[C@@H](C[C@@H]31)[C@H](CC)C2)[C@H]54)[C@@H]69 (some centres not stated) | 12 | 250 | 3100 | 3160 | –
12 | CC[C@@H]1C[N+]2(C)CC[C@@]34c5ccccc5N5/C=C6/[C@H]7C[C@H]8[C@@]9(CC[N+]8(C)C[C@H]7CC)c7ccccc7N(/C=C(/[C@H]1C[C@@H]32)[C@H]54)[C@@H]69 (some centres not stated) | 260 | 150 | 820 | 813 | 10
13 | CC[C@@H]1C[N+]2(C)CC[C@@]34c5ccccc5N5/C=C6/[C@H]7C[C@H]8[C@@]9(CC[N+]8(C)C[C@H]7CCO)c7ccccc7N(/C=C(/[C@H]1C[C@@H]32)[C@H]54)[C@@H]69 (some centres not stated) | 320 | 455 | 590 | 603 | 10
